In PubChem BioAssay:
Results filed as inconclusive are left out.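 How the source made its calls, unless noted: active means inhibition over a set limit, the all-compound mean plus 3 SD, in both replicate runs; inconclusive means over that limit in just one replicate run; inactive means at or under that limit in both runs.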

What was measured:
[1] = OD615 S. cerevisiae growth inhibition, permissive medium, pilot counter-assay, permissive growth control for S. cerevisiae lifespan shortening project (AID 705;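 active means growth inhibition above 25% in both replicates, a cutoff set 3 SD above the mean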); settings: OD615, 24 h, at 10 µM, active compounds read high
How it was run: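 System: S. cerevisiae with engineered DeaD lifespan system. Medium: SC raffinose/galactose permissive medium. Doses: single compound dose of 10 µM, 0.25% DMSO final. Schedule: 24 h exposure, 30 °C. Measured by: OD615 turbidity read. Read-out: growth inhibition.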

[2] = Restrictive medium S. cerevisiae growth inhibition, OD615, pilot screen of yeast lifespan reduction project, restrictive growth control (AID 706;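 active means growth inhibition above a set limit, 3 SD over mean compound inhibition, in both replicates, cut at about 43% in these data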;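 further: modified DeaD lifespan yeast strain shifted to restrictive glucose medium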); settings: OD615, 48 h, at 10 µM, active compounds read high
How it was run: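 Assay system – genetically modified Saccharomyces cerevisiae, DeaD replicative lifespan assay strain · Medium – CSMM-D glucose medium · Doses – 10 µM compound, 0.25% DMSO · Times – 4 h pre-incubation, 48 h exposure at 30 °C · Signal – optical density at 615 nm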

[3] = viability gain of MRP-1-high H69AR cells under doxorubicin, pilot screen, MRP-1 activator project, CellTiter-Glo, duplicate (AID 807;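 active means viability increase at or above a cutoff of the median across tested compounds plus 3 SD, cut at about 8.5% in these data, passing the limit was not always enough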;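 further: compound pretreatment 18-22 h then 72 h combined with doxorubicin; 0% = doxorubicin alone and 100% = vehicle without doxorubicin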); settings: H69AR viability with doxorubicin, CellTiter-Glo luminescence; at 10 µM; active compounds read high
[4] = growth suppression of beta-catenin knockout HCT116, pilot screen, human colon tumor cells (AID 823;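 active means cell viability at or below a set limit in both duplicate runs, the limit being the all-compound median minus 4 SD, cut at about 23% in these data, passing the limit was not always enough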;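 further: 0% = wells killed by 20 µM Hyamine and 100% = untreated DMSO cell wells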); settings: CellTiter-Glo, 60 h, at 10 µM, active compounds read low
[5] = growth suppression of PTEN-deleted HCT116, pilot screen, cell-based, HCT116 clonal line, CellTiter-Glo (AID 824;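 active means viability at or below 27.92% in each of two runs, the all-compound median minus 4 SD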;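 further: 0% = 20 µM Hyamine control and 100% = vehicle cell control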); settings: 60 h, at 10 µM, active compounds read low
[6] = inhibitors of the yeast RAM network, pilot screen, dse1pr::URA3 reporter, 5-FOA selection (AID 869);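 further: 0% = DMSO wells with no growth and 100% = 10 µM 1-NA-PP1 with full growth; RAM network block rescues cells from 5-FOA so hits raise OD615 growth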; settings: S. cerevisiae dse1pr::URA3 5-FOA growth, OD615, 2 d; at 10 µM; active compounds read high; strain carries analog-sensitive mutant Cbk1 kinase
[7] = RAM signaling pathway blockade in yeast – S. cerevisiae, Pdr1DBD-CYC8 efflux-inhibited sensitized strain, primary screen (AID 1298;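 active means RAM network inhibition above 8.4% in each of two replicates, 3 SD over the compound average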;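 further: 0% = DMSO untreated cells without growth and 100% = 10 µM 1-NA-PP1 full growth; higher means more yeast growth rescued from 5-FOA killing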); settings: S. cerevisiae cbk1-as DSE1-URA3 strain, 5-FOA growth OD615, 2 d; at 50 µM; active compounds read high

CCCCCn1c(NC2CCCCC2)nc2c1c(=O)[nH]c(=O)n2C
inactive: growth inhibition [1] -15.8% | growth inhibition [2] -18.2% | viability increase [3] -3.48% | viability [4] 83.3% | viability [5] 86.1% | inhibition [6] 1.53% | RAM network inhibition [7] -0.84%

Cn1c(=O)oc2cc(S(=O)(=O)N3CCCC(C(=O)N4CC=C(c5ccccc5)CC4)C3)ccc21 (configuration not stated)
inactive: growth inhibition [1] -10.7% | growth inhibition [2] 8.07% | viability increase [3] -1.04% | viability [4] 80.9% | viability [5] 82.1% | inhibition [6] 1.17% | RAM network inhibition [7] 4.97%

CCc1nc(SCC(=O)c2ccc(C)c(C)c2)n[nH]1
inactive: growth inhibition [1] -9.29% | growth inhibition [2] 4.11% | viability increase [3] 2.14% | viability [4] 102% | viability [5] 104% | inhibition [6] 0.56% | RAM network inhibition [7] 6.63%

O=C(CCCN1C(=O)c2ccccc2C1=O)Nc1ccccc1C(=O)N1CCOCC1
inactive: growth inhibition [1] -5.06% | growth inhibition [2] 2.61% | viability increase [3] 0.44% | viability [4] 102% | viability [5] 103% | inhibition [6] 0.11% | RAM network inhibition [7] 3.36%

Cc1c(C(=O)NCC2CCCO2)oc2ccc(S(=O)(=O)N3CC(C)CC(C)C3)cc12 (configuration not stated)
inactive: growth inhibition [1] -2.38% | growth inhibition [2] 14.2% | viability increase [3] -4.71% | viability [4] 44.5% | viability [5] 38.1% | inhibition [6] 3.72% | RAM network inhibition [7] 4.28%

Cc1ccc(N(C(=O)CC2NC(=O)NC2=O)C2(C(=O)NC3CCCC3)CCCCC2)cc1 (configuration not stated)
inactive: growth inhibition [1] -9.96% | growth inhibition [2] -19.7% | viability increase [3] -1.56% | viability [4] 95.2% | viability [5] 93.7% | inhibition [6] -0.23% | RAM network inhibition [7] 3.14%

COc1cccc(C2CC(c3cccc(C)c3)n3ncnc3N2)c1 (configuration not stated)
inactive: growth inhibition [1] -9.14% | growth inhibition [2] -3.84% | viability increase [3] -2.07% | viability [4] 90% | viability [5] 90.4% | inhibition [6] 0.92% | RAM network inhibition [7] 0.74%

C=CCn1c(SCCCc2ccccc2)nc2c1c(=O)[nH]c(=O)n2C
inactive: growth inhibition [1] 5.96% | growth inhibition [2] 6.29% | viability increase [3] -5.7% | viability [4] 67.8% | viability [5] 65.2% | inhibition [6] 0.525% | RAM network inhibition [7] 4.94%

Cc1ccc(C(=O)Nc2nc3ccccc3n2CCN2CCCC2)cc1
inactive: growth inhibition [1] -11.4% | growth inhibition [2] -2% | viability increase [3] -5.99% | viability [4] 37.4% | viability [5] 51.5% | inhibition [6] 0.665% | RAM network inhibition [7] 7.05%

FC(F)(F)C12CC(c3ccccc3)=NCCN1CCN2 (configuration not stated)
inactive: growth inhibition [1] -4.15% | growth inhibition [2] 4.43% | viability increase [3] -1.23% | viability [4] 102% | viability [5] 97.9% | inhibition [6] 1.35% | RAM network inhibition [7] -0.53%

CCOC(=O)c1c(NC(=O)C2CCCN2S(=O)(=O)c2cccc3nsnc23)sc(C)c1C (configuration not stated)
inactive: growth inhibition [1] -7.06% | growth inhibition [2] -0.39% | viability increase [3] 0.59% | viability [4] 74% | viability [5] 72.5% | inhibition [6] 0.565% | RAM network inhibition [7] 7.77%

COc1cccc(-c2nc(CS(=O)CC(=O)NCc3ccc4c(c3)OCO4)c(C)o2)c1 (configuration not stated)
inactive: growth inhibition [1] -3.78% | growth inhibition [2] 14.7% | viability increase [3] 0.74% | viability [4] 97.2% | viability [5] 101% | inhibition [6] 3% | RAM network inhibition [7] 4.76%

O=C(COc1ccc(S(=O)(=O)NC2CCCCC2)cc1)N1CCN(c2ccc(F)cc2)CC1
inactive: growth inhibition [1] -6.21% | growth inhibition [2] -0.445% | viability increase [3] -0.23% | viability [4] 65.5% | viability [5] 67.1% | inhibition [6] -0.725% | RAM network inhibition [7] 3.14%

Cc1cc(C)n2c(SCC#N)nnc2n1
inactive: growth inhibition [1] -13.1% | growth inhibition [2] -13% | viability increase [3] 0.04% | viability [4] 103% | viability [5] 92.2% | inhibition [6] 2.84% | RAM network inhibition [7] 3.94%

CCOC(=O)c1ccc(S(=O)(=O)N2CCN(CCC#N)CC2)cc1
inactive: growth inhibition [1] -7.13% | growth inhibition [2] 0.63% | viability increase [3] 1.42% | viability [4] 102% | viability [5] 99.4% | inhibition [6] 0.195% | RAM network inhibition [7] 0.21%

Clc1ccc(-n2ncc3c(N4CCCCCC4)ncnc32)cc1
inactive: growth inhibition [1] 1.26% | growth inhibition [2] -16.7% | viability increase [3] -0.56% | viability [4] 83.5% | viability [5] 78.5% | inhibition [6] -0.14% | RAM network inhibition [7] 8.42%

CCC(CC)C(=O)Nc1ccccc1NC(C)=O
inactive: growth inhibition [1] -3.13% | growth inhibition [2] 0.295% | viability increase [3] 0.4% | viability [4] 99.8% | viability [5] 98% | inhibition [6] 0.36% | RAM network inhibition [7] 4.35%

O=C(Nc1ccccc1)C1CC=CCC1C(=O)OCC1CCCO1 (configuration not stated)
inactive: growth inhibition [1] -9.52% | growth inhibition [2] -20.7% | viability increase [3] 0.15% | viability [4] 102% | viability [5] 102% | inhibition [6] 2.69% | RAM network inhibition [7] 0.98%

O=C(OCCN1C(=O)c2ccccc2C1=O)c1cc2ccccc2o1
inactive: growth inhibition [1] -11.6% | growth inhibition [2] -4.04% | viability increase [3] 0.07% | viability [4] 97.3% | viability [5] 99.1% | inhibition [6] 2.92% | RAM network inhibition [7] 3.68%

CC(=O)c1ccc(OCC(O)COc2ccc(C(C)=O)cc2)cc1
inactive: growth inhibition [1] -2.04% | growth inhibition [2] -4.87% | viability increase [3] 0.11% | viability [4] 96.2% | viability [5] 94.7% | inhibition [6] 1.22% | RAM network inhibition [7] 0.16%

CC1=CS/C(=C(/C#N)C(=O)N2CCCCC2)N1c1ccccc1
inactive: growth inhibition [1] -0.66% | growth inhibition [2] -8.34% | viability increase [3] -1.48% | viability [4] 97.3% | viability [5] 95.8% | inhibition [6] 0.425% | RAM network inhibition [7] 2.37%

CCCCC1CCC(c2nc(-c3cccnc3)no2)CC1 (configuration not stated)
inactive: growth inhibition [1] -7.54% | growth inhibition [2] 9.22% | viability increase [3] -0.18% | viability [4] 93.5% | viability [5] 88% | inhibition [6] -1.52% | RAM network inhibition [7] -1.92%

O=C1c2oc3ccc(F)cc3c(=O)c2C(c2cccc(O)c2)N1CCCN1CCOCC1 (configuration not stated)
inactive: growth inhibition [1] -6.24% | growth inhibition [2] -8.16% | viability increase [3] 0.39% | viability [4] 99% | viability [5] 96.2% | inhibition [6] 0.63% | RAM network inhibition [7] 0.27%

O=C(NCc1cn2ccsc2n1)c1c(F)cccc1Cl
inactive: growth inhibition [1] -10.2% | growth inhibition [2] -8.81% | viability increase [3] 1.01% | viability [4] 107% | viability [5] 99.6% | inhibition [6] 0.93% | RAM network inhibition [7] 2.61%

CCOC(=O)N1CCC(NC(=O)CN2C(=O)CSc3ncccc32)CC1
inactive: growth inhibition [1] 0.38% | growth inhibition [2] -5.29% | viability increase [3] -0.23% | viability [4] 104% | viability [5] 99% | inhibition [6] 2.81% | RAM network inhibition [7] 1.48%

Cn1c(N)c(C(=O)COC(=O)Cc2ccsc2)c(=O)n(C)c1=O
inactive: growth inhibition [1] -10.1% | growth inhibition [2] -0.56% | viability increase [3] -0.79% | viability [4] 93.6% | viability [5] 97.7% | inhibition [6] 0.31% | RAM network inhibition [7] -0.32%

O=C(O)C1CCCCC1C(=O)NCc1cn2ccccc2n1 (configuration not stated)
inactive: growth inhibition [1] -16.1% | growth inhibition [2] -10.5% | viability increase [3] -1.38% | viability [4] 110% | viability [5] 93.7% | inhibition [6] 0.43% | RAM network inhibition [7] 9.11%

C=CCc1cc(/C=N/n2cnnc2)cc(OCC)c1O
inactive: growth inhibition [1] -10.7% | growth inhibition [2] -1.86% | viability increase [3] -2.46% | viability [4] 102% | viability [5] 94.7% | inhibition [6] 0.925% | RAM network inhibition [7] 0.6%

COc1ccc(C2=NOC(C(=O)Nc3c(C)n(C)n(-c4ccccc4)c3=O)C2)cc1OC (configuration not stated)
inactive: growth inhibition [1] -9.01% | growth inhibition [2] -7.64% | viability increase [3] 1.69% | viability [4] 102% | viability [5] 106% | inhibition [6] 0.4% | RAM network inhibition [7] 4.75%

CN(C)CCCNCCCNC(=O)/C(=N\O)c1ccccn1
inactive: growth inhibition [1] -3.34% | growth inhibition [2] -2.4% | viability increase [3] 1.1% | viability [4] 93.3% | viability [5] 105% | inhibition [6] 1.53% | RAM network inhibition [7] 2.45%

Cc1ccc(S(=O)(=O)NCCCN2CCOCC2)c(C)c1
inactive: growth inhibition [1] -5.02% | growth inhibition [2] -7.8% | viability increase [3] -1.19% | viability [4] 96.8% | viability [5] 95.5% | inhibition [6] 2.29% | RAM network inhibition [7] 5.89%

O=c1c2cnn(-c3ccccc3)c2ncn1Cc1ccccc1F
inactive: growth inhibition [1] -1.06% | growth inhibition [2] 9.05% | viability increase [3] -0.65% | viability [4] 93% | viability [5] 88.6% | inhibition [6] -0.06% | RAM network inhibition [7] 4.95%

O=C(CSc1nc2c(c(=O)n1-c1ccc(Cl)cc1)SCC2)Nc1ccc2c(c1)OCCO2
inactive: growth inhibition [1] -7.54% | growth inhibition [2] 10.9% | viability increase [3] -2.7% | viability [4] 92% | viability [5] 84.8% | inhibition [6] 2.02% | RAM network inhibition [7] 4.16%

Cc1ccc(C)n1-n1c(C)nc2scc(-c3cccs3)c2c1=O
inactive: growth inhibition [1] -13.1% | growth inhibition [2] 1.95% | viability increase [3] -3.42% | viability [4] 72.1% | viability [5] 71.6% | inhibition [6] 0.72% | RAM network inhibition [7] 2.2%

CC(C)N1C(=O)CCC1C(=O)NCCc1ccc(Cl)cc1 (configuration not stated)
inactive: growth inhibition [1] -1.75% | growth inhibition [2] 3.14% | viability increase [3] 0.32% | viability [4] 100% | viability [5] 97.3% | inhibition [6] 0.29% | RAM network inhibition [7] -0.47%

COc1cc2[nH]c(=O)n(CCCC(=O)NCCc3ccccc3)c(=O)c2cc1OC
inactive: growth inhibition [1] -4.08% | growth inhibition [2] -7.02% | viability increase [3] -3.37% | viability [4] 99% | viability [5] 94.5% | inhibition [6] 3.42% | RAM network inhibition [7] 2.87%
